Results published in ChEMBL document CHEMBL4334439, “Discovery, Optimization, and Target Identification of Novel Potent Broad-Spectrum Antiviral Inhibitors” (J Med Chem, 2019).
Calls of active or inactive are those of the source. The rule behind the calls is not given here.

Columns and labels:
Hepatitis C virus [1] = assay: Antiviral activity against EGFP-fused HCV JFH-1 harboring K78E/E2-G451R/NS3-M260K/NS5A-T462I mutant infected in human Huh7.5.1 cells assessed as reduction in viral RNA level after 2 days by qRT-PCR analysis; assay type: functional, organism-based
How it was run: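 Huh7.5.1 cells at 1×10^4/well, grown overnight at 37 °C. HCVcc was mixed with serially diluted compound (top 30 or 6 μM), given alone or with the named drug, and added to the cells. Viral RNA was read by qRT-PCR after 2 days. EC50 is the concentration giving 50% RNA reduction.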

Hepatitis C virus [2] = assay: Antiviral activity against HCV JFH-1 harboring K78E/E2-G451R/NS3-M260K/NS5A-T462I mutant infected in human Huh7.5.1 cells after 2 days by renilla luciferase reporter gene assay; assay type: functional, organism-based, Hepacivirus hominis; conditions: JFH-1, Huh-7.5.1, 48 h
How it was run: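 Renilla luciferase reporter HCVcc (hRluc inserted in NS5A, aa 399/400) came from electroporated Huh7.5.1 supernatant. Virus plus serially diluted compound (top 30 or 6 μM) was added to Huh7.5.1 cells (1×10^4/well) and luminescence read. EC50 is 50% luminescence reduction.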

Hepatitis C virus [3] = assay: Antiviral activity against EGFP-fused HCV JFH-1 harboring K78E/E2-G451R/NS3-M260K/NS5A-T462I mutation infected in human Huh7.5.1 cells assessed as combination index after 2 days in presence of boceprevir by qRT-PCR analysis; assay type: functional, Hepacivirus hominis
How it was run: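 In HCVcc-infected Huh7.5.1 cells (1×10^4/well, overnight, 37 °C), compound was given at various concentrations alone or with the named approved antiviral. After 2 days HCV RNA was quantified by qRT-PCR to derive the combination index.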

Zika virus = assay: Antiviral activity against ZIKV infected in human Huh7.5.1 cells assessed as inhibition of viral replication measured after 3 days qRT-PCR analysis; assay type: functional, organism-based; conditions: Huh-7.5.1, 72 h
How it was run: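 Huh7.5.1 cells were infected with DENV II or ZIKV at MOI 0.1 and treated with compound. Viral RNA was quantified by qRT-PCR after 3 days. EC50 is 50% reduction of RNA level.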

Chikungunya virus = assay: Antiviral activity against CHIKV infected in African green monkey Vero cells assessed as reduction in viral titre measured at 36 hrs post infection; assay type: functional, organism-based
Influenza A virus = assay: Antiviral activity against Gaussia tagged Influenza A virus (A/Puerto Rico/8/34(H1N1)) infected in MDCK cells assessed as inhibition of H1N1 replication measured at 24 hrs post infection by luciferase reporter gene assay; assay type: functional, organism-based; conditions: A/Puerto Rico/8/1934(H1N1)
How it was run: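 MDCK cells at 1×10^5/well, cultured overnight, were infected with A/PR/8/34(H1N1)-Gaussia luciferase at MOI 0.1. Compound (0.05–20 µM) was added immediately. Luminescence or qRT-PCR was read at 24 hpi; EC50 is 50% reduction.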

[4] = Cytotoxicity against HEK293T cells infected with HIV pseudotyped virions assessed as decrease in cell viability after 48 hrs by WST1 assay; assay type: cell-based, HEK-293T; conditions: human
How it was run: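 Cells seeded at 1 × 10^4 per well and cultured overnight at 37 °C, then incubated 48 h with serially diluted compounds. Viability read with WST-1 reagent as absorbance at OD450/OD630.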

[5] = Selectivity index, ratio of CC50 for African green monkey Vero cells to EC50 for CHIKV infected in African green monkey Vero cells; assay type: toxicity; conditions: read-out: Ratio CC50/EC50
[6] = target: T1, Sialate O-acetylesterase (Homo sapiens) (UniProt Q9HAT2); assay: Binding affinity to SIAE in human Huh7.5.1 cell lysate infected with HCV at 0.1 to 10 uM incubated for 1 hr followed by 10000 mJ/cm2 UV irradiation for 10 mins and subsequent addition of biotin-N3 measured after 1 hr by ABPP Gel-based by LC/MS/MS analysis; assay type: subcellular
T1 sequence (whole entry): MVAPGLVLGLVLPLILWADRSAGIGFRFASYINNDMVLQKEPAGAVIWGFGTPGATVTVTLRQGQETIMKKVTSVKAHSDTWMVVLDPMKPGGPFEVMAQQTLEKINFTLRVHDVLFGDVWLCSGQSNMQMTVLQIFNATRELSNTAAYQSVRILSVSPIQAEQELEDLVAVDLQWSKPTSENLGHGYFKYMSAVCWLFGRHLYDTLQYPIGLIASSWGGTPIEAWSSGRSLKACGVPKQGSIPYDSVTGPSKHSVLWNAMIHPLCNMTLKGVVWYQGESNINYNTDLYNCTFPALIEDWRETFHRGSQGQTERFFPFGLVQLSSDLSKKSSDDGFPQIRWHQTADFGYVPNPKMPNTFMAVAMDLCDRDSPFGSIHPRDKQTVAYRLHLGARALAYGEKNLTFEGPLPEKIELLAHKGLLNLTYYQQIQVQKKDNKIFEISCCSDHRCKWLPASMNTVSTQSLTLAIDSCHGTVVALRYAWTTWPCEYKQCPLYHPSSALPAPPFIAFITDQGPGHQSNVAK
How it was run: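 ABPP: Huh7.5.1 cells HCV-infected 2 days were lysed by sonication in PBS with protease inhibitors (~1.5 mg/ml protein). Photo-probe at 1.0–10.0 μM was UV-crosslinked (350 nm, 10000 mJ/cm2, 10 min), then clicked to biotin-N3 (CuSO4/TBTA/TCEP, 1 h RT). Proteins were precipitated, avidin pull-down, washed with SDS, urea, PBS; LC-MS/MS versus negative-probe, competitor and DMSO groups.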

[7] = target: T2, Membrane protein MLC1 (Homo sapiens) (UniProt Q15049); assay: Binding affinity to MLC1 in human Huh7.5.1 cell lysate infected with HCV at 0.1 to 10 uM incubated for 1 hr followed by 10000 mJ/cm2 UV irradiation for 10 mins and subsequent addition of biotin-N3 measured after 1 hr by ABPP Gel-based by LC/MS/MS analysis; assay type: subcellular
T2 sequence (whole entry): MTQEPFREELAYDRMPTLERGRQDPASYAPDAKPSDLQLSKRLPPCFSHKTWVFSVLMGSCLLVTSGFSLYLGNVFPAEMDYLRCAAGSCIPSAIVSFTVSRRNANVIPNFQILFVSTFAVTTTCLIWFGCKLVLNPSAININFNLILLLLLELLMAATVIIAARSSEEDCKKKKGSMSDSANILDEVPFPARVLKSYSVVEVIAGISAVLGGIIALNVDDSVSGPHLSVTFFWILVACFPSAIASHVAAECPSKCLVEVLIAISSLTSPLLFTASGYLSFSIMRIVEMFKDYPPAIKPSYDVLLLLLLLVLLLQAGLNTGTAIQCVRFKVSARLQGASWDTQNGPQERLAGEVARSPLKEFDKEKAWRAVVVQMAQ

[8] = Cytotoxicity against human Caco2 cells infected with MERS-CoV measured after 48 hrs by WST1 assay; assay type: cell-based, Caco-2
How it was run: (§1)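 Cells at 1×10^4/well, cultured overnight at 37 °C, were incubated 48 h with serially diluted compound. Viability was read by WST-1 absorbance (OD450/OD630).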

[9] = Cytotoxicity against African green monkey Vero cells infected with SFTSV measured after 48 hrs by WST1 assay; assay type: cell-based; conditions: chlorocebus sabaeus; how it was run: as §1
[10] = Cytotoxicity against MDCK cells infected with Gaussia tagged Influenza A virus (A/Puerto Rico/8/34(H1N1)) measured after 48 hrs by WST1 assay; assay type: cell-based, Canis lupus familiaris; conditions: dog; how it was run: as §1

CCN(CC)c1ccc(Oc2ccc(-c3[nH]c4cccc(F)c4c(=O)c3C)cc2F)cc1
Activity (Hepatitis C virus [1]; Hepacivirus hominis): Dose-dependent effect | EC50 (Hepatitis C virus [1]; JFH-1, Huh-7.5.1, 48 h): 5 to 7 nM | EC50 (Hepatitis C virus [2]): 4 to 7 nM | CI (Hepatitis C virus [3]): >50 | EC50 (Zika virus): 20 nM | EC50 (Chikungunya virus): 260 nM | EC50 (Influenza A virus): 240 nM | CC50 at 48 h [4]: > 1250 nM | selectivity ratio [5]: > 10 | Activity [6]: Active | Activity [7]: Active | CC50 at 48 h [8]: > 2500 nM | CC50 at 48 h [9]: > 2500 nM | CC50 at 48 h [10]: > 2500 nM
